Assay results collected from several papers.
Protocols differ between the studies behind these lines.
Read-out: DPPH scavenging

O=[N+]([O-])c1ccccc1/C=N/N=C/c1ccccc1[N+](=O)[O-]  IC50: 2940 µM
Cc1cc(C(C)(C)C)c(O)c(C(C)(C)C)c1  IC50 (absorbance; 30 min): 69 µg/mL
CCN(CC)c1ccc(/C=N/c2ccccc2F)c(O)c1  IC50: 38.1 µM
Cc1c(C)c2c(c(C)c1O)CCC(C)(C(=O)O)O2 (stereo not shown)  IC50: 221 µM
Clc1ccc(/C=N/N=C/c2ccc(Cl)cc2)cc1  IC50: > 3000 µM
O=C1O[C@H]([C@@H](O)CO)C(O)=C1O  IC50 (absorbance; 30 min): 11.6 µM
Oc1cc(O)c2c(c1)O[C@H](c1ccc(O)c(O)c1)[C@@H](O)C2  IC50: 31.2 µM
O=C1O[C@H]([C@@H](O)CO)C(O)=C1O  IC50: 350 µM
CCN(CC)c1ccc(/C=N/c2ccccc2Br)c(O)c1  IC50: 40.5 µM
Fc1ccccc1/C=N/N=C/c1ccccc1F  IC50: 2800 µM
